The values that follow come from ChEMBL document CHEMBL4765431, “Novel phthalide derivatives: Synthesis and anti-inflammatory activity in vitro and in vivo” (Eur J Med Chem, 2020).

Each structure is given as a SMILES string. The source made the active and inactive calls. The calls are words filed in the database; no cut-off is given here.

In test [1] the test system is RAW264.7. Briefly: Antiinflammatory activity in mouse RAW264.7 cells assessed as inhibition of LPS-induced nitric oxide production at 10 uM preincubated for 1 hr followed by LPS stimulation and measured after 24 hrs by Griess reagent-based assay relative to control. It is filed as functional. To be noted: time 25 hrs. The method in brief: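 RAW264.7 cells (7 × 10^4/well, used 24 h after seeding) in DMEM with 10% heat-inactivated FBS, 37 °C, 5% CO2. Pretreated 1 h with compound (10 µM screen; 0.625–10 µM dose series), then LPS 0.5 µg/mL for 24 h. Supernatant mixed 1:1 with Griess reagent, 15 min at room temperature, absorbance read at […].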
For orientation: Nitrite, measured by Griess reagent, commonly stands in for NO production.

Test [2] deals with RAW264.7. The test is described as follows: Anti-inflammatory activity in mouse RAW264.7 cells assessed as inhibition of LPS-induced iNOS protein expression preincubated for 1 hr followed by LPS stimulation and measured after 24 hrs by Western blot analysis. The format is functional, cell-based. To be noted: dose 0.5-2 µM, time 25.0 hrs. The method in brief: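 Cells pretreated 1 h with 0.5, 1, 2 µM, then LPS 0.5 µg/mL for 24 h. iNOS, COX-2 and β-actin detected by Western blot (RIPA lysis, PVDF, primary 16 h at 4 °C, HRP secondary, ECL). Blots representative of three separate experiments.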
In general terms: A western blot detects proteins with antibodies after separation by electrophoresis.

Test [3] deals with RAW264.7. Briefly: Inhibition of NF-kappaB activation in mouse RAW264.7 cells assessed as reduction in LPS-induced p65 nuclear translocation at 0.5 to 2 uM preincubated for 1 hr followed by LPS stimulation and measured after 30 mins by Western blotting analysis. The format is cell-based. The following applies: dose 0.5-2 µM, time 90.0 min.
Test [4] deals with RAW264.7. Briefly: Inhibition of MAPK signalling activation in mouse RAW264.7 cells assessed as reduction in LPS-induced ERK phosphorylation at 0.5 to 2 uM preincubated for 1 hr followed by LPS stimulation by Western blotting analysis. The format is cell-based. To be noted: dose 0.5-2 µM, TDE = time-dependent effect. The method, boiled down:
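Pretreatment 1 h with 0.5–2 µM, then LPS 0.5 µg/mL for 30 min. p-IκB, IκB, p-p65, p65, ERK, JNK, p38 and their phosphorylated forms, plus β-actin, detected by Western blot (RIPA lysis, SDS-PAGE, PVDF, primary 16 h at 4 °C, HRP secondary 1:5000, ECL).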

Test [5] has as its system Rattus norvegicus. Briefly: Antiarthritic activity in Sprague-Dawley rat model of CFA-induced arthritis assessed as reduction in paw swelling at 20 to 40 mg/kg, […] and measured every 3 days. It is filed as functional, organism-based. The following applies: dose 20-40 mg/kg.
Test [6] concerns Rattus norvegicus. Briefly: Antiarthritic activity in Sprague-Dawley rat model of arthritis assessed as reduction in CFA-induced cartilage destruction at 20 mg/kg, […] and measured every 3 days by H and E staining based histopathological analysis. It is filed as functional, organism-based.
Test [7] concerns Rattus norvegicus. The test is described as follows: Antiarthritic activity in Sprague-Dawley rat model of arthritis assessed as reduction in CFA-induced inflammatory cell infiltration at 40 mg/kg, ig administered daily for 28 days starting from 14 days post-immunization and measured every 3 days by H and E staining based histopathological analysis. It is filed as functional, organism-based. To be noted: time 28.0 day. The method, boiled down: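 AA rats (male SD, CFA intradermal into right hind paw) dosed intragastrically once daily at 20 or 40 mg/kg from day 14 to day 28. Killed after 29 days. Ankle joints fixed in 4% neutral buffered paraformaldehyde, decalcified in 10% EDTA, sectioned and H&E stained. Scored for synovial hyperplasia, inflammatory cell infiltration and cartilage destruction.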

In the case of `COc1cc(OC)c2c(c1)C(C(O)c1ccc(OCc3ccc(F)cc3)cc1)OC2=O` (configuration not stated), in the test with RAW264.7 [1], the inhibition at 10 µM is 95.2%. The results for the inhibition result in the test on RAW264.7 [2] and in the test with RAW264.7 [4] were “Dose-dependent effect” and “Tde”, respectively. In addition, the inhibition result in the test with RAW264.7 [3] is “Active”. The outcome with Rattus norvegicus [5], in the test on Rattus norvegicus [6] and in the test with Rattus norvegicus [7] was Active.

Broadly, the inhibition is the drop in the measured response relative to a control, in per cent.
